Measured values as given in ChEMBL document CHEMBL4513216, “Probing the Open Global Health Chemical Diversity Library for Multistage-Active Starting Points for Next-Generation Antimalarials” (ACS Infect Dis, 2020).

Experiment: Toxicity liver stage against HepG2, at 10uM
Format: cell-based
Parameters: test concentration 10 uM, cell line HepG2-A16-CD81EGFP
Details: human, HepG2-A16-CD81EGFP cells; read-out: INHIBITION
Summary of the method: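 Uninfected HepG2-A16-CD81EGFP cells, 3 × 10^3 per well, 1536-well, plated on prespotted compound at 10 μM final, parasite-free screening media added to match infected plates; puromycin 10 μM positive, DMSO 0.5% negative; run in parallel with 48 h PbLuc assay at 37 °C, 5% CO2; viability by CellTiter-Glo luminescence, normalized to controls.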

SMILES | cytotoxicity at 10 µM [%]
CNC(=O)CN1C(=O)CN(C(=O)COC)CCC(OC)c2ccccc21 (stereo unspecified) | -8.12
CN1C(=O)C2(CC(=O)Nc3[nH]ncc32)c2ccc(F)cc21 (stereo unspecified) | -1.52
Cc1nn(C)cc1C1CC(=O)Nc2c1cnn2C(C)C (stereo unspecified) | -4.31
COC(=O)CCNC(=O)c1cc(-c2ccc(OC)cc2)nn1C | 4.75
Cc1nn(CCNS(=O)(=O)c2ccccc2)c(C)c1Cl | -5.26
Cc1nn(C)c2c(=O)n(Cc3ccc(Cl)cc3)nnc12 | -3.02
Cc1cccc(Cn2ccc(NS(C)(=O)=O)n2)c1 | -6.6
CCn1cc(N)c(C(=O)NCc2cnn(C)c2)n1 | -0.729
CCc1nccn1-c1nccnc1C1CCCN(C(=O)COC)C1 (stereo unspecified) | -21.5
O=C(N[C@@H]1CCC[C@@H](N2CCCC2)[C@@H]1O)c1cc2ccccc2[nH]1 | -16.2
Cc1ccnc(C2CCN(C(=O)c3cnn(C)c3)C2)n1 (stereo unspecified) | -15
COCCNCc1cc2c(C)cc(C)cc2n2c(=O)n(C)nc12 | -10.3
O=C(Cn1c(=O)n(Cc2ccco2)c2ncccc21)NC1CCCC1 | -3.05
Cc1cnccc1CN1CC[C@H](Oc2cccc(F)c2)[C@@](C)(O)C1 | -5.55
CN(C)c1ccc(CC2COCCN(Cc3nccn3C)C2)nn1 (stereo unspecified) | -10.2
O=C(c1ccncc1)N1CCC(c2nc(O)cc(-c3ccncc3)n2)C1 (stereo unspecified) | 0.873
CN(C)c1cncc(C2CCN(C(=O)CO)CC2)n1 | -1.37
CCn1nnnc1-c1cccc(NCc2nc(C)ccc2O)c1 | -1.71
CC(C)(C)c1cc(NC(=O)CNC2CCc3ncnn3C2)on1 (stereo unspecified) | 9.03
Cc1cc(S(C)(=O)=O)c(C)c(S(=O)(=O)NCC2CCCO2)c1 (stereo unspecified) | -8.02
Cc1nc(CNC(=O)NCCC2=CCCC2)oc1C | -1.18

SMILES | cytotoxicity at 10 µM [%]
Cc1ccc(S(=O)(=O)CCC(=O)N(C)Cc2cnn(C)c2)cc1 | -2.9
CC(C)c1ccc2c(c1)CCCN2C(=O)CN(C)S(C)(=O)=O | 3.78
O=C(Nc1ccc(Cl)cn1)C1CCN(CCc2ccccn2)CC1 | -6.55
O=C(Nc1ccc(Cl)cn1)C1CCCN(CCc2ccccn2)C1 (stereo unspecified) | 7.33
NC(=O)C1CCN(c2cncc(-n3cccn3)n2)CC1 | 12.5
CC(C)OCCC(=O)NCCc1csc(N2CCCC2)n1 | -12.9
Cc1cccc(C(=O)NCCNCC2CNc3ccnn3C2)c1 (stereo unspecified) | -0.00278
CC(C)C1CN(C(=O)c2ccsc2)CCS1 (stereo unspecified) | 2.46
Cc1cnn(CC2CCCN2C(=O)Cc2ccc3c(c2)CCO3)c1 (stereo unspecified) | -144
O=C(NS(=O)(=O)c1ccc(F)cc1)C1CCOc2ccccc21 (stereo unspecified) | 9.91
Cc1cc2cc(CNC3CCN(CC4CCOC4)CC3)oc2cc1C (stereo unspecified) | -8.14
Cc1csc(CNCC(C)c2nc3ccccc3o2)n1 (stereo unspecified) | -15.6
COCCNS(=O)(=O)c1ccc(CNc2ncccc2C#N)cc1 | 6.47
CC(=O)c1ccc(C(=O)N2CCCCC2c2nc[nH]n2)cc1 (stereo unspecified) | -5.3
Cc1noc(-c2ccnc(N3CCC(N4CCCC4)CC3)c2)n1 | 0.409
CS(=O)(=O)c1ccc(NC(=O)N2CCc3sccc3C2)cn1 | 85.1
CSc1cc2c(cc1NC(=O)NCC(C)(C)C(N)=O)OCCO2 | -10.9
COCC1COCCC12CCN(S(=O)(=O)c1ccccc1C)CC2 (stereo unspecified) | -5.42
CCS(=O)(=O)N1C[C@@H](c2ccccc2)[C@@]2(CCNC2=O)C1 | -108
Cn1cccc1C(=O)N1C[C@H]2CN(CCN3CCCC3)C(=O)[C@H]2C1 | -119
O=C(c1cccc(F)c1)N1CC[C@@H]2CN(c3ncccn3)CCO[C@@H]2C1 | -71.5

SMILES | cytotoxicity at 10 µM [%]
CN(C)[C@@H]1CCN(C(=O)c2ccsc2)[C@H]1Cc1cnn(C)c1 | -6.18
COCC(C)NCc1nc(-c2ccc(C)cc2)c(-c2ccccn2)[nH]1 (stereo unspecified) | -3.81
C=C(C)COc1ccccc1C(=O)N1CCC(C(=O)NCC)C1 (stereo unspecified) | 8.89
OCC1CCN(C[C@@H]2CN(C3Cc4ccccc4C3)C[C@@H]2CO)CC1 | -2.02
Cc1cc(-c2nn(C)c(Cl)c2CN2CCCCC(N)C2)no1 (stereo unspecified) | -2.1
CCc1c(C)sc2ncnc(N3C[C@H](O)[C@@H](N4CCCC4)C3)c12 | -4.36
CCOCCCNc1nc2c(s1)c(C)nn2C | 1.54
CCc1nc(C)sc1CN1CC[C@](C)(O)[C@H](C)C1 | -2.11
CCn1c(C2CCN(C(=O)c3ccc4sc(C)nc4c3)CC2)n[nH]c1=O | -18
CN(Cc1noc2c1CCCC2)C(=O)C1CCOc2ccccc2C1 (stereo unspecified) | -7.11
CC(=O)NCCOc1cccc(Br)c1 | -3.06
O=C(CCc1cn[nH]c1)N1CCC(C2CCN(c3ncccn3)CC2)C1 (stereo unspecified) | 10.2
CN(Cc1cc(C(C)(C)C)n[nH]1)C(=O)c1ccc2nccn2c1 | -7.01
COc1ccc(F)c(-c2cc(O)nc(N)n2)c1 | 2.05
CCC1c2cccn2CCN1C(=O)c1ccc2nonc2c1 (stereo unspecified) | -13.2
Cc1nsc(NC(=O)N2CCN(Cc3ccc(F)cc3)C(=O)C2)n1 | 1.07
OCCN1CCN(Cc2coc(-c3cccc(F)c3)n2)CC1 | -21.6
CC(=O)c1ccc(N2CCN(C(=O)NCc3cc[nH]n3)CC2)cc1 | -2.17
COc1c(CNC2CCN(C(=O)C(C)C)CC2)c(C(C)C)nn1C | 1.25
Fc1ccc(-c2nc(CNC3CCc4ncnn4C3)cs2)cc1 (stereo unspecified) | -4.92
Cc1cc(NC(=O)NCC(O)c2ccc(F)cc2)n(C)n1 (stereo unspecified) | -2.69

SMILES | cytotoxicity at 10 µM [%]
CCC(CC)NC(=O)Cn1cc(-c2ccccc2)cn1 | -0.0581
CCn1ccnc1CNCC1CCCN1c1cccnn1 (stereo unspecified) | -1.28
CCc1noc(C(C)N2CCOCC2)n1 (stereo unspecified) | -6.5
c1ccc2cc(OCCN3CCOC(Cn4cncn4)C3)ccc2c1 (stereo unspecified) | 4.6
Cc1cn2c(n1)CCC(NC(=O)c1cc(C(C)C)no1)C2 (stereo unspecified) | -2.12
O=C1CCC2(CCC(NCc3cccnc3)CC2)N1Cc1ccccc1 (stereo unspecified) | -2.04
Cc1oncc1C(=O)N[C@@H]1CN(CC2CC2)C[C@@H]2CCCO[C@@H]21 | -103
C[C@H]1CN(c2ccccn2)C[C@@]12CCN(Cc1cccnc1)C2=O | -1.16
Cc1nc(CN2C(=O)CC[C@@H]3[C@H]2CCN3C(=O)c2ccccn2)cs1 | -77.7
C[C@@H]1CN(C(=O)c2ccc[nH]2)C[C@]12CCN(CCN1CCCC1)C2=O | 10.4
Cc1noc2nc(C3CCN(Cc4cccnc4)CC3)cc(C(F)F)c12 | -2.5
CN(C)CCNC(=O)c1nc2c(s1)CCCN2C(=O)C1CC1 | -108
c1cnc(N2CCO[C@H]3CN(CC4CCOCC4)C[C@H]32)nc1 | -95.9
CCS(=O)(=O)N1CCN(Cc2ccncc2)c2nc(C)ccc2C1 | -70.8
COCCN1CCC2(CCCN(c3ncccn3)C2)C1 (stereo unspecified) | 1.36
O=C(Nc1cccnc1)[C@H]1C[C@H]2CN(S(=O)(=O)C3CC3)C[C@@H]1O2 | -71.8
CC(=O)N1C[C@H]2CC[C@@H](C1)N(C(=O)CCc1n[nH]c3c1CCCC3)C2 | 10.3
O=C(NCC1CCCCC1)N1C[C@@H]2C[C@H](C(=O)N3CCCC3)[C@H](C1)O2 | -2.48
